The source made the active and inactive calls. The calls are words filed in the database; no cut-off is given here.
Assays:
SiHa [1] = test: Inhibition of colony formation in human SiHa cells at 80 nM incubated for 5 days by crystal violet staining based light microscopy; format: functional, cell-based
In short: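 4 × 10^3 cells per well were cultured with graded concentrations for 5 days. Cells were then fixed with 20% methanol, stained with 0.5% crystal violet and photographed by light microscopy.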

MDA-MB-231 = test: Antiproliferative activity against human MDA-MB-231 cells at 40 nM assessed as reduction in cell viability incubated for 48 hrs by EdU staining based laser scanning confocal microscopy; format: functional
In short: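 Cells, 5×10^4, were seeded in 24-well plates and treated for 48 h. They were then labeled using an EdU Apollo 488 imaging kit with Hoechst 33342 nuclear stain and imaged by laser scanning confocal microscopy. Percent EdU-positive cells = EdU-positive/Hoechst-stained × 100%.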

SiHa [2] = test: Antiangiogenic activity against human SiHa cells xenografted in orally dosed NOD/SCID BALB/c mouse assessed as reduction in CD31 expression measured after 21 days by hematoxylin and eosin staining based immunohistochemistry; format: functional, organism-based
In short: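 Female NOD/SCID Balb/c mice, 6–8 weeks old, received 2×10^6 SiHa cells subcutaneously in the right flank. Once tumors reached 100 mm³, mice were randomized, 5 per group, and gavaged once daily for 21 days. Formalin-fixed, paraffin-embedded tumor sections were stained with Ki67 or CD31 antibody (1:100, 4 °C overnight), then biotin secondary and ABC-peroxidase/DAB, with hematoxylin counterstain.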

[3] = Toxicity in NOD/SCID BALB/c mouse xenografted with human SiHa cells assessed as toxic effects in liver at 40 mg/kg, po administered for 48 hrs by hematoxylin and eosin staining method; format: organism-based; details: in vivo
[4] = AUC (0 to infinity) in Sprague-Dawley rat at 10 mg/kg, po by HPLC-MS analysis; format: ADME, organism-based; design: dose 10 mg/kg, time infinity, route oral; details: in vivo
In short: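 Rats fitted with jugular vein catheters for serial blood sampling. Compound dissolved in saline with 5% (v/v) DMSO and given as a single 10 mg/kg dose iv or po after an overnight fast, n = 5 per group. Plasma isolated at once and measured by HPLC with tandem MS detection. Parameters derived by noncompartmental fitting.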

[5] = target: 5'-AMP-activated protein kinase catalytic subunit alpha-2 (Homo sapiens) (UniProt P54646); test: Inhibition of recombinant full length human AMPKalpha2 at 1 uM using AMARAASAAALAR as substrate incubated for 40 mins in presence of [gamma-33P]-ATP by scintillation counting method relative to control
Chain of 5'-AMP-activated protein kinase catalytic subunit alpha-2 (Homo sapiens) (P54646 whole entry, looked up): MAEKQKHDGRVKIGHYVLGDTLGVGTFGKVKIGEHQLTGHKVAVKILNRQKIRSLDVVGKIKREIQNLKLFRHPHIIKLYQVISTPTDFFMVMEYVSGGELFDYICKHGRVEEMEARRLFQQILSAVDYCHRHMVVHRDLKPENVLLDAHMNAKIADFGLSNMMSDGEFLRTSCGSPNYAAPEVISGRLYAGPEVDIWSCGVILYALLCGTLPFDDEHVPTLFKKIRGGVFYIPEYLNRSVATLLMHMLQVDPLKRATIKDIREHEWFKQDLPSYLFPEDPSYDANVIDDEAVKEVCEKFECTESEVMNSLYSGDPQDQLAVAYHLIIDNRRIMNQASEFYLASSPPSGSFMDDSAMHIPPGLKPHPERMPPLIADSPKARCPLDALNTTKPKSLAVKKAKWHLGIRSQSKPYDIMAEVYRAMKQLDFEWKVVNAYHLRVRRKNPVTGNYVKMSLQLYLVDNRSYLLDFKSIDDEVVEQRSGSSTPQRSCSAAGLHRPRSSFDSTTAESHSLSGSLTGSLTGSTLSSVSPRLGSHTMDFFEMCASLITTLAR
In short: (§1)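 Kinase panel profiling at 1 μM performed by Eurofins KinaseProfiler; percent inhibition reported as mean of two independent experiments.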

[6] = target: Calcium/calmodulin-dependent protein kinase type 1B (Homo sapiens) (UniProt Q6P2M8); test: Inhibition of recombinant full length human CAMKIbeta at 1 uM using KKLRRTLSFAEP as substrate incubated for 40 mins in presence of [gamma-33P]-ATP by scintillation counting method relative to control; in short: as §1
Chain of Calcium/calmodulin-dependent protein kinase type 1B (Homo sapiens) (Q6P2M8 whole entry, the tested form may be a part): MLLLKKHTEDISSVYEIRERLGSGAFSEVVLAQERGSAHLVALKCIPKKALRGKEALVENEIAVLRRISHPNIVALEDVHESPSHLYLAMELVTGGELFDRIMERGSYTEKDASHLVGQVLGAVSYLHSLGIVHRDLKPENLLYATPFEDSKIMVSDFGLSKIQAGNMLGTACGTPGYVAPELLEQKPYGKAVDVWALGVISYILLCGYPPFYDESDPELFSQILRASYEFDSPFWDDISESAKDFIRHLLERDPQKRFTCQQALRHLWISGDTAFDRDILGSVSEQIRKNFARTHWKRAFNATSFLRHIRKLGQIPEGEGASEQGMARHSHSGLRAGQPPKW

[7] = target: Epithelial discoidin domain-containing receptor 1 (Homo sapiens) (UniProt Q08345); test: Inhibition of recombinant human DDR1 (492 to end residues) at 1 uM using KKKSPGEYVNIEFG as substrate incubated for 40 mins in presence of [gamma-33P]-ATP by scintillation counting method relative to control; in short: as §1
[8] = target: Insulin-like growth factor 1 receptor (Homo sapiens) (UniProt P08069); test: Inhibition of recombinant human IGF1R (959 to end residues) at 1 uM using KKKSPGEYVNIEFG as substrate incubated for 40 mins in presence of [gamma-33P]-ATP by scintillation counting method relative to control
Chain of Insulin-like growth factor 1 receptor (Homo sapiens) (P08069 31-736 limits assumed): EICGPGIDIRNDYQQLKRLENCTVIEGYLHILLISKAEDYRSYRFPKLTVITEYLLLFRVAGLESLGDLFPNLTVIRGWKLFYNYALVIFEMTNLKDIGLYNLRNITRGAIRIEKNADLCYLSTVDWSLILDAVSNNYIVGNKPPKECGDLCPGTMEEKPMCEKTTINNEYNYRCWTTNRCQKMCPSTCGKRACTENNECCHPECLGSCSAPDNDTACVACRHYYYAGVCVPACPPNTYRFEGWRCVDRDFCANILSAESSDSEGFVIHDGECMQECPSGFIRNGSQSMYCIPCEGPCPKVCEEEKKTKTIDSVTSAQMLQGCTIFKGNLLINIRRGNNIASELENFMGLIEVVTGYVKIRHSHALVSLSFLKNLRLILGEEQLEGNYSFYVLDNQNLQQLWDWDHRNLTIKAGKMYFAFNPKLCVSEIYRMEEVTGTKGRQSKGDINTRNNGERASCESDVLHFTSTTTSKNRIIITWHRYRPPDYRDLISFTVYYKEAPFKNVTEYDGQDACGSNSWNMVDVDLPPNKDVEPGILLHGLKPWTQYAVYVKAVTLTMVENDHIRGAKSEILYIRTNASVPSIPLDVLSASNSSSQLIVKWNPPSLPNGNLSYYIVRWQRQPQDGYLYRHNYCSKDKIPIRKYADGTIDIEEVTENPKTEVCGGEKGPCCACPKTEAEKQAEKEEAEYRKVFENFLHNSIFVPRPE
Chain of Insulin-like growth factor 1 receptor (Homo sapiens) (P08069 741-1367 limits assumed): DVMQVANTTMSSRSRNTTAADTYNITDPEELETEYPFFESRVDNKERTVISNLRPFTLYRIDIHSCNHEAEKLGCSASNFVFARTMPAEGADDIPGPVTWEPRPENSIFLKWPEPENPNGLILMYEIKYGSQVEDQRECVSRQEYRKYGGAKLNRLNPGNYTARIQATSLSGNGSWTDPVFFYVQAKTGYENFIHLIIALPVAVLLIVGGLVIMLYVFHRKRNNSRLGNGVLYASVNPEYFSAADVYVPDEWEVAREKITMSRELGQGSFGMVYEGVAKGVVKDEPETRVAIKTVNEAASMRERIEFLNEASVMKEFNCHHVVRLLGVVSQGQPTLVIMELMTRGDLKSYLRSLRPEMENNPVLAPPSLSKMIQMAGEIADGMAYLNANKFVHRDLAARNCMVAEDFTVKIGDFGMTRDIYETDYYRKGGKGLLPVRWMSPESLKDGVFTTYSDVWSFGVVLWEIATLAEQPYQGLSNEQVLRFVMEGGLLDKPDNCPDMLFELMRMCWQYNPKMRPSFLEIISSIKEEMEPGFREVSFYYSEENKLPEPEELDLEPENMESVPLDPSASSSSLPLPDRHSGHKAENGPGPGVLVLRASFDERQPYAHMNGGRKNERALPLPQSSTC

[9] = target: Serine/threonine-protein kinase 26 (Homo sapiens) (UniProt Q9P289); test: Inhibition of recombinant human MST4 (4 to 304 residues) at 1 uM using RLGRDKYKTLRQIRQ as substrate incubated for 40 mins in presence of [gamma-33P]-ATP by scintillation counting method relative to control
Chain of Serine/threonine-protein kinase 26 (Homo sapiens) (Q9P289 2-416 limits assumed): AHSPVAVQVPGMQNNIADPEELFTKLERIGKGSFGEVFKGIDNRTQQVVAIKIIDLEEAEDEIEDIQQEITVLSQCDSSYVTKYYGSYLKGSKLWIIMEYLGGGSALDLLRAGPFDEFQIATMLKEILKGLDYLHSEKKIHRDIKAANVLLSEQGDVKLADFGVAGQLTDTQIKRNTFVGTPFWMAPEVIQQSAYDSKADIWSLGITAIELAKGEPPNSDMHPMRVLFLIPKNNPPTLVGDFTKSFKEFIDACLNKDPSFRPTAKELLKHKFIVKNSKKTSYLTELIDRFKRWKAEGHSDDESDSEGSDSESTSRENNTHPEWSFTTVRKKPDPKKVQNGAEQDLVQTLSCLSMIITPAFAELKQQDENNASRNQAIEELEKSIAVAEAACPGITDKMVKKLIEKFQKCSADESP

[10] = target: Dual specificity mitogen-activated protein kinase kinase 2 (Homo sapiens) (UniProt P36507); test: Inhibition of recombinant human full length MEK2 at 1 uM using MBP as substrate incubated for 40 mins in presence of [gamma-33P]-ATP by scintillation counting method relative to control
Chain of Dual specificity mitogen-activated protein kinase kinase 2 (Homo sapiens) (P36507 whole entry): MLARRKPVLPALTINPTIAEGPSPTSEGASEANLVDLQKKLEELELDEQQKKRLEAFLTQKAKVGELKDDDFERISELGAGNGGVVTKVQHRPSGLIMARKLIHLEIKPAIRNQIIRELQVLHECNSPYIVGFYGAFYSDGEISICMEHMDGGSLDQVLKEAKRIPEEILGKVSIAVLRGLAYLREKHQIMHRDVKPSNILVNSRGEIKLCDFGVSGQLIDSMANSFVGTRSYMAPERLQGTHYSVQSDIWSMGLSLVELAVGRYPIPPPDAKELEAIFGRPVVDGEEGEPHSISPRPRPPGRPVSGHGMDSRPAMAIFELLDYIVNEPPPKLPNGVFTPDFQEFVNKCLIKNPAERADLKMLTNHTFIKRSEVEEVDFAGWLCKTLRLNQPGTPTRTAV

[11] = test system: Hepatocyte growth factor receptor (Homo sapiens), P08581 [Y1248H]; test: Inhibition of recombinant human Met Y1248H mutant (974 to end residues) at 1 uM using KKKGQEEEYVFIE as substrate incubated for 40 mins in presence of [gamma-33P]-ATP by scintillation counting method relative to control
[12] = target: Dual specificity mitogen-activated protein kinase kinase 7 (Homo sapiens) (UniProt O14733); test: Inhibition of recombinant human MKK7beta (2 to end residues) at 1 uM using unactive JNK1a1 as substrate incubated for 40 mins in presence of [gamma-33P]-ATP by scintillation counting method relative to control
Chain of Dual specificity mitogen-activated protein kinase kinase 7 (Homo sapiens) (O14733 whole entry): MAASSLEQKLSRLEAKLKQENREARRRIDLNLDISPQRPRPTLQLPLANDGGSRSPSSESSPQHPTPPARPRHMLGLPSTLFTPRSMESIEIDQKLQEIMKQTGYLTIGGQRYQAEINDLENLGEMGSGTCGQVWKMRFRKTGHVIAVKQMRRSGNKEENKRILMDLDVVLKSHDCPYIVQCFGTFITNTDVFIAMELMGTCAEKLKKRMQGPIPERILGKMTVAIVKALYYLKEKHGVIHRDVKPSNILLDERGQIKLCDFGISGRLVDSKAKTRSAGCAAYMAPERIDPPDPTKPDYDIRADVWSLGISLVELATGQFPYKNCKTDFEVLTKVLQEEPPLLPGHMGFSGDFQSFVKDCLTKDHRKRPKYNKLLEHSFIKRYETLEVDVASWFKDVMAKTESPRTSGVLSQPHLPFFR

[13] = target: G protein-coupled receptor kinase 6 (Homo sapiens) (UniProt P43250); test: Inhibition of recombinant human full length GRK6 at 1 uM using casein as substrate incubated for 40 mins in presence of [gamma-33P]-ATP by scintillation counting method relative to control
Chain of G protein-coupled receptor kinase 6 (Homo sapiens) (P43250 whole entry, looked up): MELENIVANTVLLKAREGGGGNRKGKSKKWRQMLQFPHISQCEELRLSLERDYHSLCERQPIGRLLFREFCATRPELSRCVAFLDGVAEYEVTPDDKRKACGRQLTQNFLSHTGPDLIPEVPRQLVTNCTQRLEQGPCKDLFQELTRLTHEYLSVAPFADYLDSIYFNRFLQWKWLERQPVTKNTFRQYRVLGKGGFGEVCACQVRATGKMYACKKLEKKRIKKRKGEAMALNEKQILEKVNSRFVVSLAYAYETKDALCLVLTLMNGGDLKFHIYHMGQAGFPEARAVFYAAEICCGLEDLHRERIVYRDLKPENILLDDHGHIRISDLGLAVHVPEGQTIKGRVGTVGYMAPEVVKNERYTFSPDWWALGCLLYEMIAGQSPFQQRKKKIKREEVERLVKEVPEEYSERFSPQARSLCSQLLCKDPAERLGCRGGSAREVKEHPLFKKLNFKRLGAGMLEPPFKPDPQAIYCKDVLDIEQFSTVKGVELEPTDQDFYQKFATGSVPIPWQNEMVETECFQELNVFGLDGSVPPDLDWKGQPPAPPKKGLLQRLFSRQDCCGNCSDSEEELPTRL
In short: (§2)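 Tested at a single 1 uM in an outsourced commercial kinase-profiling panel, read as percent inhibition. Each value is the mean of two independent experiments.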

[14] = target: Macrophage-stimulating protein receptor (Homo sapiens) (UniProt Q04912); test: Inhibition of recombinant human RON (983 to end residues) at 1 uM using GGMEDIYFEFMGGKKK as substrate incubated for 40 mins in presence of [gamma-33P]-ATP by scintillation counting method relative to control
[15] = target: STE20-like serine/threonine-protein kinase (Homo sapiens) (UniProt Q9H2G2); test: Inhibition of recombinant human SLK (1 to 373 residues) at 1 uM using RLGRDKYKTLRQIRQ as substrate incubated for 40 mins in presence of [gamma-33P]-ATP by scintillation counting method relative to control
[16] = target: Fibroblast growth factor receptor 1 (Homo sapiens) (UniProt P11362); test: Inhibition of recombinant human FGFR1 (456 to 765 residues) at 1 uM using KKKSPGEYVNIEFG as substrate incubated for 40 mins in presence of [gamma-33P]-ATP by scintillation counting method relative to control; in short: as §2
Chain of Fibroblast growth factor receptor 1 (Homo sapiens) (P11362 22-822 limits assumed): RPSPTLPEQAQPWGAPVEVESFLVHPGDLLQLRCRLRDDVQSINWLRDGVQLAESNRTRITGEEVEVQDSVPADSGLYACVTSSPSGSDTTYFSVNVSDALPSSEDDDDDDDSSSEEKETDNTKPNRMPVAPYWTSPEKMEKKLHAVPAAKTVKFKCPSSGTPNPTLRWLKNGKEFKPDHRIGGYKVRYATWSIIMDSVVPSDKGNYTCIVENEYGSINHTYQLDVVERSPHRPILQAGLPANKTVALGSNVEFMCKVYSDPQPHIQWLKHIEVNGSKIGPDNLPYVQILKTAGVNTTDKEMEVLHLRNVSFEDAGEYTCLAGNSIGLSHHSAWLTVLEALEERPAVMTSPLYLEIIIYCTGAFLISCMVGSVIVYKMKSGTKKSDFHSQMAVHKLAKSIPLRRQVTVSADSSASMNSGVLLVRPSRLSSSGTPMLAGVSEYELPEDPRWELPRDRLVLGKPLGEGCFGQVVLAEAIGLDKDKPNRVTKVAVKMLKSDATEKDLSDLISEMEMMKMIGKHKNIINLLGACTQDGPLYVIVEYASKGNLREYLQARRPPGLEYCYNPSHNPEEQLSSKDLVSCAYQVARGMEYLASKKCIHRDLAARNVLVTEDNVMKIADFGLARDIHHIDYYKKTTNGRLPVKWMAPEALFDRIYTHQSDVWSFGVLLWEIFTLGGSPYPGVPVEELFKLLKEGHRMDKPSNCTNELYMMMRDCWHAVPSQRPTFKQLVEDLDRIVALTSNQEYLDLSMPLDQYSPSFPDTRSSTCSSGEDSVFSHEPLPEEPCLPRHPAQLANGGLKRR

HeLa = test: Induction of apoptosis in human HeLa cells assessed as decrease in Bcl2 expression at 40 to 80 nM incubated for 48 hrs by Western blot analysis; format: functional, cell-based
In short: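 Cells were treated for 48 h, washed three times with PBS, and lysed in RIPA buffer. Immunoblots used anti-Rb, anti-phospho-Rb, anti-Ki67 and anti-Bcl-2 (each 1:1000), with β-actin as loading control.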

[17] = Toxicity in BALB/c mouse assessed as effect on blood parameter by measuring hemoglobin content at 40 mg/kg, po administered once two days for 4 times by hematology analyzer; details: in vivo

| SMILES | inhibition (SiHa [1]) | inhibition (MDA-MB-231) | inhibition (SiHa [2]) | Activity [3] | AUC(0-inf) [4] | inhibition [5] | inhibition [6] | inhibition [7] | inhibition [8] | inhibition [9] | inhibition [10] | inhibition [11] | inhibition [12] | inhibition [13] | inhibition [14] | inhibition [15] | inhibition [16] | Activity (HeLa) | Activity [17] |
| --- | --- | --- | --- | --- | --- | --- | --- | --- | --- | --- | --- | --- | --- | --- | --- | --- | --- | --- | --- |
| COc1cc2nccc(Oc3ccc(NC(=O)C4(C(=O)Nc5ccc(F)cc5)CC4)cc3)c2cc1OC [CABOZANTINIB] | Active | Active | – | – | – | – | – | – | – | – | – | – | – | – | – | – | – | – | – |
| Cc1ccc(NC(=O)C2(C(=O)Nc3ccc(Nc4ncc(F)c(-c5cc(F)c6nc(C)n(C(C)C)c6c5)n4)cc3)CC2)cc1 | – | – | Dose-dependent effect | Non-Toxic | 6000 ng·h/mL | 77% | 8% | 73% | 11% | 48% | 14% | 40% | 13% | 0% | 54% | 90% | 0% | Active | Non-Toxic |
